Test results as given in ChEMBL document CHEMBL4152289, “Novel 8-nitroquinolin-2(1H)-ones as NTR-bioactivated antikinetoplastid molecules: Synthesis, electrochemical and SAR study” (Eur J Med Chem, 2018).

What was measured:
[1] = Electrochemical behavior of the compound assessed as redox potential corrected toward normal hydrogen electrode at 10^-3 mol/L by cyclic voltammetry; details: 1000 µM
Leishmania infantum = test: microbe, parasite or virus in culture; type: functional, organism-based; details: MHOM/MA/67/ITMAP-263, 48 h
[2] = test system: Trypanosoma brucei brucei; test: Antitrypanosomal activity against trypomastigote stage of Trypanosoma brucei brucei AnTat 1.9 assessed as decrease in parasite viability after 69 hrs by Alamar Blue assay; type: functional, organism-based; details: AnTat 1.9, 69 h
HepG2 [3] = test: Cytotoxicity against human HepG2 cells assessed as decrease in cell viability after 72 hrs by MTT assay; details: hepg2, 72 h
THP-1 = test: Cytotoxicity against human THP1 cells assessed as decrease in cell viability after 72 hrs by MTT assay; type: cell-based; details: thp-1, 72 h
Outline: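 PMA-differentiated THP-1 (50 ng/mL final), 10⁶ cells/mL in complete RPMI, 48 h. Compounds in DMSO (<0.5% v/v) for 72 h at 37 °C. MTT 0.5 mg/mL for 2 h, formazan dissolved in DMSO, A570 with 630 nm reference. Viability expressed as percent of untreated control; doxorubicin as positive control; 50% cytotoxic concentration from dose–response curve.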

Leishmania donovani [4] = test: Antileishmanial activity against amastigote stage of Leishmania donovani MHOM/IN/00/DEVI infected in human THP1 cells assessed as inhibition of parasite infection after 120 hrs by Giemsa staining-based microscopic method; type: functional, organism-based; details: THP-1, 120 h
Outline: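 THP-1 cells differentiated with PMA (50 ng/mL final), 48 h at 37 °C, 6% CO2, then infected 10:1 with promastigotes acid-primed 24 h at 27 °C in Schneider 20% FCS pH 5.4. After 24 h, compounds in DMSO (<0.5% v/v) added in duplicate for 120 h. Methanol fixation and Giemsa staining; ≥200 cells counted. IC50 is the concentration halving infected macrophages, nonlinear regression, mean of three independent experiments.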

Leishmania donovani [5] = test: Antileishmanial activity against wild type promastigote stage of Leishmania donovani LdBOB assessed as inhibition of parasite growth after 72 hrs by resazurin assay; type: functional, organism-based
Outline: (§1)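 LdBOB promastigotes (from MHOM/SD/62/1S-CL2D) grown at 26 °C in modified M199. NTR1- and NTR2-overexpressing lines kept in nourseothricin 100 µg/mL. Triplicate 10 mL cultures seeded at 5 × 10⁴ parasites/mL and exposed to drug for 72 h. 50 µM resazurin added, fluorescence (ex 528/em 590 nm) read after 4 h. Background-corrected data fitted to two-parameter EC50 equation. Experiments were run at least twice; values are mean plus standard deviation.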

Leishmania donovani [6] = test: Antileishmanial activity against promastigote stage of Leishmania donovani LdBOB over-expressing NTR1 assessed as inhibition of parasite growth after 72 hrs by resazurin assay; type: functional, organism-based; outline: as §1
Leishmania donovani [7] = test: Antileishmanial activity against promastigote stage of Leishmania donovani LdBOB over-expressing NTR2 assessed as inhibition of parasite growth after 72 hrs by resazurin assay; type: functional, organism-based; outline: as §1
[8] = test system: Trypanosoma brucei brucei; test: Antitrypanosomal activity against trypomastigote stage of Trypanosoma brucei brucei S427 over-expressing NTR1 assessed as parasite growth inhibition after 72 hrs by haemocytometer; type: functional, organism-based; details: S427, 72 h
[9] = test system: Trypanosoma brucei brucei; test: Antitrypanosomal activity against wild type trypomastigote stage of Trypanosoma brucei brucei S427 assessed as parasite growth inhibition after 72 hrs by haemocytometer; type: functional, organism-based; details: S427, 72 h
Leishmania donovani [10] = test: Selectivity ratio of IC50 for wild type promastigote stage of Leishmania donovani LdBOB to IC50 for promastigote stage of Leishmania donovani LdBOB over-expressing NTR1; type: functional
[11] = Half life in CD1 mouse liver microsomes by LC-MS method; type: ADME, microsome
Outline: (§2)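 Duplicate incubations with female CD-1 mouse microsomes at 37 °C in 50 mM phosphate pH 7.4 with MgCl2 5 mM, NADP 1 mM, G6PDH 0.4 U/mL and glucose-6-phosphate 5 mM. Samples at 0, 5, 10, 20, 30 and 40 min quenched with 4 vol acetonitrile containing internal standard, then LC-MS/MS.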

serum albumin [12] = target: T1, serum albumin (Homo sapiens, UniProt P02768); test: Binding affinity to human serum albumin after 4 hrs by LC-MS method; type: ADME; details: read-out: PB (converted)
Salmonella typhimurium [13] = test: Mutagenicity in Salmonella typhimurium TA97a at […] preincubated for 1 hr with S9 mix followed by addition of molten top agar and measured 48 hrs post dark incubation by Ames test; type: toxicity, organism-based; details: salmonella enterica subsp. enterica serovar typhimurium
Salmonella typhimurium [14] = test: Mutagenicity in Salmonella typhimurium TA98 at […] preincubated for 1 hr with S9 mix followed by addition of molten top agar and measured 48 hrs post dark incubation by Ames test; type: toxicity, organism-based; details: salmonella enterica subsp. enterica serovar typhimurium
Salmonella typhimurium [15] = test: Mutagenicity in Salmonella typhimurium TA100 at […] preincubated for 1 hr with S9 mix followed by addition of molten top agar and measured 48 hrs post dark incubation by Ames test; type: toxicity, organism-based; details: salmonella enterica subsp. enterica serovar typhimurium
Salmonella typhimurium [16] = test: Mutagenicity in Salmonella typhimurium TA102 at […] preincubated for 1 hr with S9 mix followed by addition of molten top agar and measured 48 hrs post dark incubation by Ames test; type: toxicity, organism-based; details: salmonella enterica subsp. enterica serovar typhimurium
HepG2 [17] = test: Genotoxicity in human HepG2 cells at 1 to 40 uM after 2 to 72 hrs by comet assay; type: toxicity, cell-based; details: hepg2, 40 µM
Outline: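 Alkaline comet assay in HepG2 cells exposed 2 or 72 h to 1, 10, 20 or 40 µM. Cells embedded in 0.7% low-melting agarose, lysed 18 h at 4 °C at pH 10, electrophoresed 24 min at 0.8 V/cm at pH >13, then SYBR Gold stained. % tail DNA is the median of 200 cells (50 per deposit, 4 deposits). 1 mM methylmethanesulfonate as positive control.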

[18] = Metabolic stability in CD1 mouse liver microsomes at 5 mins by LC-MS method; type: ADME, microsome; outline: as §2
[19] = Metabolic stability in CD1 mouse liver microsomes at 10 mins by LC-MS method; type: ADME, microsome; outline: as §2
[20] = Metabolic stability in CD1 mouse liver microsomes at 20 mins by LC-MS method; type: ADME, microsome; outline: as §2
[21] = Metabolic stability in CD1 mouse liver microsomes at 30 mins by LC-MS method; type: ADME, microsome; details: 0.5 h; outline: as §2
[22] = Metabolic stability in CD1 mouse liver microsomes at 40 mins by LC-MS method; type: ADME, microsome; outline: as §2
Albumin = Albumin (Homo sapiens, UniProt P02768); test: (§3) Binding affinity to human serum albumin assessed as fraction unbound after 4 hrs by LC-MS method; type: ADME; details: isolated protein, 4 h
serum albumin [23] = target: T1, serum albumin; test: as §3; type: ADME; details: human serum albumin

T1 sequence (P02768 whole entry): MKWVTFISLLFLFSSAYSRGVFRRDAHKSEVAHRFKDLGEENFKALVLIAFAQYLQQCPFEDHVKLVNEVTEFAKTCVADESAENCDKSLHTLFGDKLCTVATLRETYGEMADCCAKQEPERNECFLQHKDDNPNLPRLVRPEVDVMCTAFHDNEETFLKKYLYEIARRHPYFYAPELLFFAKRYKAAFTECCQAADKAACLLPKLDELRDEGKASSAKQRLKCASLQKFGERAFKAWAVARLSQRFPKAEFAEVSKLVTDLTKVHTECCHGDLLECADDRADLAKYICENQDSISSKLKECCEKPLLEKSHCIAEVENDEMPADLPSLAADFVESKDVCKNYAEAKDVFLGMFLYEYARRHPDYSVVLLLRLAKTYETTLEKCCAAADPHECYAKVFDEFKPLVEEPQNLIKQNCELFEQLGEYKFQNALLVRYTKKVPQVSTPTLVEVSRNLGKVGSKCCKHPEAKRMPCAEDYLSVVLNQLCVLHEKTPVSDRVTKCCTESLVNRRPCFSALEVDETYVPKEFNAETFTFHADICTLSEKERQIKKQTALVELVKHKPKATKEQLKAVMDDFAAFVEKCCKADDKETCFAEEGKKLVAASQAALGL
Albumin, sequence (P02768 whole entry): as above

O=c1[nH]c2c([N+](=O)[O-])cccc2cc1Br
Activity [1]: -0.45 V
IC50 (Leishmania infantum): 7.1 µM
IC50 [2]: 1.9 µM
CC50 (HepG2 [3]): 92 µM
CC50 (THP-1): 72 µM
IC50 (Leishmania donovani [4]): 18 µM
IC50 (Leishmania donovani [5]): 5.9 µM
IC50 (Leishmania donovani [6]): 0.47 µM
IC50 (Leishmania donovani [7]): 4.6 µM
IC50 [8]: 3.9 µM
IC50 [9]: 17.7 µM
Ratio IC50 (Leishmania donovani [10]): 10
t1/2 [11]: > 40 min
fraction unbound at 4 h (serum albumin [12]): 0.078
Activity (Salmonella typhimurium [13]; 250 µM): Toxic
Activity (Salmonella typhimurium [13]; 2500 µM): Toxic
Activity (Salmonella typhimurium [14]; 250 µM): Toxic
Activity (Salmonella typhimurium [14]; 2500 µM): Toxic
Activity (Salmonella typhimurium [15]; 250 µM): Toxic
Activity (Salmonella typhimurium [15]; 2500 µM): Toxic
Activity (Salmonella typhimurium [16]; 250 µM): Non-Toxic
Activity (Salmonella typhimurium [16]; 2500 µM): Toxic
Activity (HepG2 [17]): Non-Toxic
Stability [18]: 861 pmol/mL
Stability [19]: 869 pmol/mL
Stability [20]: 802 pmol/mL
Stability [21]: 780 pmol/mL
Stability [22]: 772 pmol/mL
logFu (Albumin): -1.11
fraction unbound at 4 h (serum albumin [23]): 0.078
